{"source": "ChEMBL document CHEMBL4028886", "about": "(J Med Chem, 2017)", "key": {"Rattus norvegicus [1]": {"tested_on": "Rattus norvegicus", "experiment": "Neurotoxicity in Sprague-Dawley rat assessed as effect on local movements at 10 mg/kg, ip administered 30 mins prior to test by open field test relative to control", "assay_type": "toxicity, organism-based", "conditions": "in vivo, 0.5 h", "in_short": "(§1)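 Male Sprague–Dawley rats, 10 per group, given 10 mg/kg ip daily for 10 days and 30 min before each test. DMSO vehicle group as control. Open field arena 100 × 100 cm with 40 cm walls. Animals video-tracked for 10 min.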"}, "Rattus norvegicus [2]": {"tested_on": "Rattus norvegicus", "experiment": "Neurotoxicity in Sprague-Dawley rat assessed as effect on time spent in open arm at 10 mg/kg, ip administered 30 mins prior to test by elevated plus maze test relative to control", "assay_type": "toxicity, organism-based", "conditions": "in vivo, 0.5 h", "in_short": "(§2)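 Male Sprague–Dawley rats, 10 per group, dosed 10 mg/kg ip daily for 10 days and 30 min before testing. DMSO vehicle controls. Elevated plus maze, rats placed centrally and video-tracked. Recorded: time in closed and open arms, arm entries, path length.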"}, "[3]": {"target": "Sodium-dependent dopamine transporter (Homo sapiens, UniProt Q01959)", "sequence (Q01959 whole entry)": "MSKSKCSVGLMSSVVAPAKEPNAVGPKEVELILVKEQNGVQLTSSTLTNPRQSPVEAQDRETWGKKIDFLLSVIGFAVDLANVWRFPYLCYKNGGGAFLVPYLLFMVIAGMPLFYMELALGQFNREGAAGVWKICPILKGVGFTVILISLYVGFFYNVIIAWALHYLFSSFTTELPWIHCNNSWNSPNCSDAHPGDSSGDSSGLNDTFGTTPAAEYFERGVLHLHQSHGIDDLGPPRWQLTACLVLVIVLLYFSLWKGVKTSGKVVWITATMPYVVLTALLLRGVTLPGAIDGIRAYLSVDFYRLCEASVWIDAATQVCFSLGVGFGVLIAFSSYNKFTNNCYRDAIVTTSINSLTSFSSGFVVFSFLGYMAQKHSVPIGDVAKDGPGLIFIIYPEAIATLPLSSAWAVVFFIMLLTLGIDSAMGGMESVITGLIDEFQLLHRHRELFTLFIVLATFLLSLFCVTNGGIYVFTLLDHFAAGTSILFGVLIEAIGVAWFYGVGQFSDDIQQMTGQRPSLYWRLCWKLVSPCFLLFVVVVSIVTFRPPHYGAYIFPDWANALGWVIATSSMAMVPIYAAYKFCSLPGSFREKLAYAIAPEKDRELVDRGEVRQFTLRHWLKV", "experiment": "Displacement of [3H]WIN 35,428 from human DAT expressed in HEK293 cells at 1 and 3 uM after 30 mins in presence of increasing concentration of cocaine by liquid scintillation counting", "assay_type": "cell-based", "in_short": "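Intact HEK-DAT cells on PDL-coated plates, in binding buffer (HEPES, NaCl, KCl, CaCl2, MgCl2, 10 μM ZnCl2, glucose, pH 7,3). Incubated with ~10 nM [3H]WIN 35,428, fixed concentrations of test compound and cocaine 0.001–1 μM, 30 min at 25 °C. Nonspecific binding defined with 30 μM mazindol. Cells lysed in 1% SDS and counted by scintillation. Reciprocal of bound (fmol) plotted against cocaine concentration as Dixon plot. Three experiments in triplicate, mean ± SD.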"}, "Rattus norvegicus [4]": {"tested_on": "Rattus norvegicus", "experiment": "Neurotoxicity in Sprague-Dawley rat assessed as limb rotation score at 10 mg/kg, ip administered 30 mins prior to test (reference value: 3.3 +/- 0.4830)", "assay_type": "toxicity, organism-based", "conditions": "in vivo, 0.5 h"}, "Rattus norvegicus [5]": {"tested_on": "Rattus norvegicus", "experiment": "Neurotoxicity in Sprague-Dawley rat assessed as effect on distance traveled in closed arms at 10 mg/kg, ip administered 30 mins prior to test by elevated plus maze test relative to control", "assay_type": "toxicity, organism-based", "conditions": "in vivo, 0.5 h", "in_short": "as §2"}, "Rattus norvegicus [6]": {"tested_on": "Rattus norvegicus", "experiment": "Neurotoxicity in Sprague-Dawley rat assessed as effect on time spent at the margin at 10 mg/kg, ip administered 30 mins prior to test by open field test relative to control", "assay_type": "toxicity, organism-based", "conditions": "in vivo, 0.5 h", "in_short": "as §1"}, "[7]": {"target": "Sodium-dependent serotonin transporter (Homo sapiens, UniProt P31645)", "sequence (P31645 whole entry)": "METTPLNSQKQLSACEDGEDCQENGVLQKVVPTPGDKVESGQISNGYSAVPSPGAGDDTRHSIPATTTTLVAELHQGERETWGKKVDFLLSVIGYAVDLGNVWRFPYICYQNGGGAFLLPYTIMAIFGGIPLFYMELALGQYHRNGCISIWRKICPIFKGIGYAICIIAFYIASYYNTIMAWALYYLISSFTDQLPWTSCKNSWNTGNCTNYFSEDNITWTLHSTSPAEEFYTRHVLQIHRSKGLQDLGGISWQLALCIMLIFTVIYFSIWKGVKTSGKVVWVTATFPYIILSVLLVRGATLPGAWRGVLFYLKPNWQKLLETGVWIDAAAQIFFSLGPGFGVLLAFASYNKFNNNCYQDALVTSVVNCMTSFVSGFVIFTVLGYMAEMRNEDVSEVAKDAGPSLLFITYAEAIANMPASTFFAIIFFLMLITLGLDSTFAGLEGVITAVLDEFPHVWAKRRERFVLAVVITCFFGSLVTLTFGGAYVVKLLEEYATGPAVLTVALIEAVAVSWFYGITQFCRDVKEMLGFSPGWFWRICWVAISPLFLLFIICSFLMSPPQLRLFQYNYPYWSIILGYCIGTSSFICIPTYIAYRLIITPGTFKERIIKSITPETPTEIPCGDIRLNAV", "experiment": "Inhibition of re-uptake of [3H]-5-HT at human SERT expressed in HEK293 cells preincubated for 5 mins followed by [3H]-dopamine addition measured after 1 min by liquid scintillation counting", "assay_type": "cell-based", "conditions": "hek293"}, "Rattus norvegicus [8]": {"tested_on": "Rattus norvegicus", "experiment": "Neurotoxicity in Sprague-Dawley rat assessed as effect on total distance traveled at 10 mg/kg, ip administered 30 mins prior to test by open field test relative to control", "assay_type": "toxicity, organism-based", "conditions": "in vivo, 0.5 h", "in_short": "as §1"}, "Rattus norvegicus [9]": {"tested_on": "Rattus norvegicus", "experiment": "Neurotoxicity in Sprague-Dawley rat assessed as effect on resting time at 10 mg/kg, ip administered 30 mins prior to test by elevated plus maze test relative to control", "assay_type": "toxicity, organism-based", "conditions": "in vivo, 0.5 h", "in_short": "as §2"}, "Rattus norvegicus [10]": {"tested_on": "Rattus norvegicus", "experiment": "Neurotoxicity in Sprague-Dawley rat assessed as tail elevation score at 10 mg/kg, ip administered 30 mins prior to test (reference value: 2.2 +/- 0.6325)", "assay_type": "toxicity, organism-based", "conditions": "in vivo, 0.5 h"}}, "note": "Activity calls are given as the source filed them. The calls are words filed in the database; no cut-off is given here.", "data": [{"compound": "[O-][S+](Cc1cccs1)C(c1ccccc1)c1ccccc1", "note": "(stereo not given)", "values": [{"measurement": "Activity", "setting": "Rattus norvegicus [1]", "result": "Non-Toxic"}, {"measurement": "Activity", "setting": "Rattus norvegicus [2]", "result": "Non-Toxic"}, {"measurement": "inhibition", "setting": "[3]", "result": "Active"}, {"measurement": "Activity", "setting": "Rattus norvegicus [4]", "result": 3.4}, {"measurement": "Activity", "setting": "Rattus norvegicus [5]", "result": "Non-Toxic"}, {"measurement": "Activity", "setting": "Rattus norvegicus [6]", "result": "Non-Toxic"}, {"measurement": "IC50", "setting": "[7]", "result": "Not Active"}, {"measurement": "Activity", "setting": "Rattus norvegicus [8]", "result": "Non-Toxic"}, {"measurement": "Activity", "setting": "Rattus norvegicus [9]", "result": "Non-Toxic"}, {"measurement": "Activity", "setting": "Rattus norvegicus [10]", "result": 1.8}]}]}
